T1: 3-hydroxy-3-methylglutaryl-coenzyme A reductase (Homo sapiens, UniProt P04035)
T1 sequence (P04035 whole entry): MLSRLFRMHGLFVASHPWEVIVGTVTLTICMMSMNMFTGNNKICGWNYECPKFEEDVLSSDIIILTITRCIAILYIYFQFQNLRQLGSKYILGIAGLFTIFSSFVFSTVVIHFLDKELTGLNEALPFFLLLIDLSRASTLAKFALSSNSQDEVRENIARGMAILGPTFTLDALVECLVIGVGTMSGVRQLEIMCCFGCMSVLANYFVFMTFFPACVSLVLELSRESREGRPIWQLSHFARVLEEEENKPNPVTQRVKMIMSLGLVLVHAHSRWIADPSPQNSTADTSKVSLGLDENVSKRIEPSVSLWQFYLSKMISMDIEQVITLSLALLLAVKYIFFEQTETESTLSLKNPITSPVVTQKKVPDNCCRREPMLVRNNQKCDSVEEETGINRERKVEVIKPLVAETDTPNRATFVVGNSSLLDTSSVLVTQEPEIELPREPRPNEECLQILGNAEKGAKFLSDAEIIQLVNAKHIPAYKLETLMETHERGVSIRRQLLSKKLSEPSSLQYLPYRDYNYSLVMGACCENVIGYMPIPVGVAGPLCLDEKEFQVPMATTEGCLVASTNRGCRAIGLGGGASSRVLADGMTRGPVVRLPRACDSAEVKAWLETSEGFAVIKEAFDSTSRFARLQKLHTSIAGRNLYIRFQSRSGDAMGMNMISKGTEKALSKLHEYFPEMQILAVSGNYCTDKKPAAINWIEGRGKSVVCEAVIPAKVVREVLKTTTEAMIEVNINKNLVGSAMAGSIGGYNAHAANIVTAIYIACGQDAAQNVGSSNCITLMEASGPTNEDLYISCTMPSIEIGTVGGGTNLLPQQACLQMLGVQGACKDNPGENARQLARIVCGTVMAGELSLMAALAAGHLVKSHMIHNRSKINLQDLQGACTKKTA

T2: Lanosterol 14-alpha demethylase (Rattus norvegicus, UniProt Q64654)
T2 sequence (Q64654 whole entry): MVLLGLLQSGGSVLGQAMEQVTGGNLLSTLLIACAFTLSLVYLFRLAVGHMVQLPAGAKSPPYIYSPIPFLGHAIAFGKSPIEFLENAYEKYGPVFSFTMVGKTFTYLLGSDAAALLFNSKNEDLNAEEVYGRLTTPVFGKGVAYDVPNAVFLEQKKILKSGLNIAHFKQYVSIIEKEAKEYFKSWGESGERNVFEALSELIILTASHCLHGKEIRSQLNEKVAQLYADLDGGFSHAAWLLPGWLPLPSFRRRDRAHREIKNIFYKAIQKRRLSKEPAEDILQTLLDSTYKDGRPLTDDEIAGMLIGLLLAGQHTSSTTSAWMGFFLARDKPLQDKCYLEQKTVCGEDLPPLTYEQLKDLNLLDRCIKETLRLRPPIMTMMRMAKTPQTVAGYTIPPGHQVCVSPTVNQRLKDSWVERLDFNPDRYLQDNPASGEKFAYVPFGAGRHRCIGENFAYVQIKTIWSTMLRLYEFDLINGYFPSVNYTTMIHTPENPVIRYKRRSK


Columns and labels:
[1] = molecular target: Lanosterol 14-alpha demethylase (Cricetulus griseus); experiment: Inhibition of cytochrome P450DM in intact CHO cells
[2] = molecular target: T1, 3-hydroxy-3-methylglutaryl-coenzyme A reductase; experiment: Inhibition of HMG-coA Reductase enzyme in chinese hamster ovary cells; type: cell-based, Cricetulus griseus, CHO
Method in brief: (§1)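 Cells grown in McCoy's 5a medium with 1% delipidated FBS under 5% CO2 and treated 4 h with compound given as a BSA suspension from an ethanol stock (final BSA 0.5 mg/mL, ethanol ≤0.5%). Cells permeabilized with 30 μg/mL digitonin in CSK buffer pH 6.8, then preincubated 20 min at 37 °C. Conversion of [14C]HMG-CoA to mevalonolactone measured with [3H]mevalonolactone internal standard and TLC separation. Value is the concentration reducing activity to 50% of control.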

[3] = molecular target: T2, Lanosterol 14-alpha demethylase; experiment: (§2) Inhibition rat liver microsome cytochrome P450DM; type: microsomes
Method in brief: (§3)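 Buffer: phosphate pH 7.4 with glutathione, EDTA, 20% glycerol, NAD(P)H cofactors, isocitrate/isocitrate dehydrogenase, MgCl2, AY-9944, NaCN. Diene product quantified by UV-HPLC. IC50 taken from linear plots of reciprocal turnover vs inhibitor concentration.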

[4] = molecular target: T1, 3-hydroxy-3-methylglutaryl-coenzyme A reductase; experiment: Inhibition of HMG-coA Reductase enzyme in AR45 cells; type: cell-based
Method in brief: as §1

[5] = substrate: [H][C@]1([C@]([H])(C)CCCC(C)C)CC[C@@]2(C)C3=C(CC[C@]12C)[C@@]1(C)CC[C@H](O)C(C)(C)C1CC3; experiment: as §2; type: microsomes
Method in brief: as §3

| Molecule | IC50 [1] [nM] | IC50 [2] [nM] | IC50 [3] [nM] | IC50 ([4]; ar45) [µM] | IC50 [4] [µM] | Km [5] [µM] |
| --- | --- | --- | --- | --- | --- | --- |
| CC(C)CCC[C@@H](C)[C@H]1CC[C@@]2(C(C)O)C3=CCC4C(C)(C)[C@@H](O)CC[C@]4(C)C3CC[C@]12C (stereo in doubt; 17a) | 300 | 3000 | 330 | > 20 |  |  |
| CC(C)CCC[C@@H](C)[C@H]1CC[C@@]2(C(C)O)C3=CCC4C(C)(C)[C@@H](O)CC[C@]4(C)C3CC[C@]12C (stereo in doubt; 17b) | 300 | 1500 | 1600 |  | > 20 |  |
| CC(=O)[C@@]12CC[C@H]([C@H](C)CCCC(C)C)[C@@]1(C)CCC1C2=CCC2C(C)(C)[C@@H](O)CC[C@]12C (stereo partly drawn) | 2700 | 1000 | 9100 |  | > 20 |  |
| Lanosterol 14-alpha demethylase (Rattus norvegicus) (protein) MVLLGLLQSGGSVLGQAMEQVTGGNLLSTLLIACAFTLSLVYLFRLAVGHMVQLPAGAKSPPYIYSPIPFLGHAIAFGKSPIEFLENAYEKYGPVFSFTMVGKTFTYLLGSDAAALLFNSKNEDLNAEEVYGRLTTPVFGKGVAYDVPNAVFLEQKKILKSGLNIAHFKQYVSIIEKEAKEYFKSWGESGERNVFEALSELIILTASHCLHGKEIRSQLNEKVAQLYADLDGGFSHAAWLLPGWLPLPSFRRRDRAHREIKNIFYKAIQKRRLSKEPAEDILQTLLDSTYKDGRPLTDDEIAGMLIGLLLAGQHTSSTTSAWMGFFLARDKPLQDKCYLEQKTVCGEDLPPLTYEQLKDLNLLDRCIKETLRLRPPIMTMMRMAKTPQTVAGYTIPPGHQVCVSPTVNQRLKDSWVERLDFNPDRYLQDNPASGEKFAYVPFGAGRHRCIGENFAYVQIKTIWSTMLRLYEFDLINGYFPSVNYTTMIHTPENPVIRYKRRSK |  |  |  |  |  | 33 |

Source: ChEMBL document CHEMBL1126590, “32-Methyl-32-oxylanosterols: dual-action inhibitors of cholesterol biosynthesis” (J Med Chem, 1993)
